Source: ChEMBL document CHEMBL2202986, “Guaianolide sesquiterpene lactones, a source to discover agents that selectively inhibit acute myelogenous leukemia stem and progenitor cells” (J Med Chem, 2012)
Active and inactive are the calls of the source.

Columns and labels:
[1] = Cytotoxicity against human HL60/A cells after 18 hrs by annexin-V labeling-based flow cytometry; type: functional, cell-based
[2] = Reduction in colony forming units of leukemia stem/progenitor cells at 0.05 uM after 15 to 20 days; type: functional, Homo sapiens
Outline: (§1)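 Mononuclear cells from AML patient […] were exposed to drug for 18 h in serum-free IMDM, then plated in triplicate in M3434 methylcellulose. Total colonies (CFC-Mix, CFC-GM, CFC-G, CFC-M, BFU-E) were scored by morphology after 15−20 days.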

[3] = Cytotoxicity against human leukemia stem/progenitor cells assessed as cell viability at 0.5 uM after 18 hrs by annexin-V labeling-based flow cytometry; type: functional; conditions: read-out: Activity
Outline: (§2)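 Primary leukemia cells from AML patient blood were treated for 18 h in serum-free IMDM, then stained with CD34-APC and CD38-PECy7 for 30 min. After washing in cold PBS, cells were labelled with Annexin-V–FITC/PI for 15 min at room temperature and read by flow cytometry. Viability of total and CD34⁺ cells was normalized to untreated controls (mean, SD).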

HL-60 = assay: Cytotoxicity against human HL60 cells after 18 hrs by annexin-V labeling-based flow cytometry; type: functional, cell-based; conditions: HL-60, 18 h
[4] = Reduction in colony forming units of leukemia stem/progenitor cells at 0.1 uM after 15 to 20 days; type: functional, Homo sapiens; outline: as §1
[5] = Antitumor activity against human leukemia stem/progenitor cells xenografted in NOD/SCID mouse assessed as survival time at 1 mg/kg, iv administered every other day total of four doses starting from 8 weeks post grafting (reference value: 43 days)
[6] = Cytotoxicity against human leukemia stem/progenitor cells assessed as viable CD34+ cells at 0.1 uM after 18 hrs by annexin-V labeling-based flow cytometry; type: functional, CD34+ cell; outline: as §2
[7] = Cytotoxicity against human leukemia stem/progenitor cells assessed as cell viability at 0.1 uM after 18 hrs by annexin-V labeling-based flow cytometry; type: functional; conditions: in the assay text read “leukemia cells” for “leukemia stem/progenitor cells”, read-out: Activity; outline: as §2
[8] = Cytotoxicity against human leukemia stem/progenitor cells assessed as viable CD34+ cells at 0.5 uM after 18 hrs by annexin-V labeling-based flow cytometry; type: functional, CD34+ cell; outline: as §2
[9] = Reduction in colony forming units of leukemia stem/progenitor cells at 10 uM after 15 to 20 days; type: functional, Homo sapiens; outline: as §1
[10] = Cytotoxicity against human leukemia cells assessed as cell viability at 10 uM after 18 hrs by annexin-V labeling-based flow cytometry
Mus musculus = assay: Volume of distribution in mouse at 150 mg/kg, po; type: ADME, organism-based; set-up: dose 150 mg/kg, route oral; conditions: in vivo
Outline: (§3)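 Male Kunming mice (20 2 g) were fasted 12 h with water available. An aqueous solution was dosed po (150 mg/kg) or iv (100 mg/kg), n = 5 per route. Blood was drawn from the orbital veins at set times to measure DMAMCL and released MCL. Parameters come from a noncompartmental model and are given as mean with SD.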

[11] = Cytotoxicity against human leukemia stem/progenitor cells assessed as cell viability at 5 uM after 18 hrs by annexin-V labeling-based flow cytometry; type: functional; conditions: in the assay text read “leukemia cells” for “leukemia stem/progenitor cells”, read-out: Activity; outline: as §2
[12] = Tmax in mouse at 150 mg/kg, po; type: ADME, organism-based; set-up: dose 150 mg/kg, route oral; conditions: in vivo
Outline: (§4)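 Male Kunming mice (20 2 g), fasted 12 h before dosing with water available, given DMAMCL as an aqueous solution po (n = 5). Blood was drawn from the orbital veins at set times. Plasma DMAMCL and MCL were followed, and parameters came from noncompartmental analysis.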

[13] = Mean retention time (0 to infinity) in mouse at 150 mg/kg, po; type: ADME, organism-based; set-up: dose 150 mg/kg, route oral; conditions: in vivo; outline: as §4
[14] = Half life in mouse at 150 mg/kg, po; type: ADME, organism-based; set-up: dose 150 mg/kg, route oral; conditions: in vivo; outline: as §4
[15] = Cmax in mouse at 150 mg/kg, po; type: ADME, organism-based; set-up: dose 150 mg/kg, route oral; conditions: in vivo; outline: as §4
[16] = Cytotoxicity against human leukemia stem/progenitor cells assessed as viable CD34+CD38- cells at 10 uM after 18 hrs by annexin-V labeling-based flow cytometry relative to control; type: functional
[17] = AUC (0 to t) in mouse at 150 mg/kg, po; type: ADME, organism-based; set-up: dose 150 mg/kg, route oral; conditions: plasma; outline: as §4
[18] = Induction of apoptosis in CD34+ leukemia stem/progenitor cells assessed as late apoptotic cells at 10 uM using annexin V/propidium iodide by flow cytometry; type: functional, Homo sapiens
Outline: (§5)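 Primary AML patient cells were exposed to 10 μM compound for 18 h in IMDM, then stained with CD34-APC/CD38-PECy7. Annexin-V–FITC/PI was added and incubated for 15 min at room temperature before flow cytometry. Quadrants were defined as Q1 necrotic, Q2 late apoptotic, Q3 early apoptotic and Q4 viable.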

[19] = Total clearance in mouse at 150 mg/kg, po; type: ADME, organism-based; set-up: dose 150 mg/kg, route oral; conditions: in vivo; outline: as §4
[20] = Induction of apoptosis in CD34+ leukemia stem/progenitor cells assessed as viable cells at 10 uM using annexin V/propidium iodide by flow cytometry; type: functional; conditions: Homo sapiens; read-out: Activity; outline: as §5
[21] = Reduction in colony forming units of leukemia stem/progenitor cells at 5 uM after 15 to 20 days; type: functional, Homo sapiens; outline: as §1
[22] = Induction of apoptosis in CD34+ leukemia stem/progenitor cells assessed as early apoptotic cells at 10 uM using annexin V/propidium iodide by flow cytometry; type: functional, Homo sapiens; outline: as §5
[23] = Cytotoxicity against human leukemia stem/progenitor cells assessed as viable CD34+ cells at 5 uM after 18 hrs by annexin-V labeling-based flow cytometry; type: functional, CD34+ cell; outline: as §2
[24] = AUC (0 to t) in mouse at 100 mg/kg, iv; type: ADME, organism-based; set-up: dose 100 mg/kg, route intravenous; conditions: plasma
Outline: (§6)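 Male Kunming mice (20 2 g), fasted 12 h before dosing with water available, given DMAMCL as an aqueous solution iv (n = 5). Blood was drawn from the orbital veins at set times. DMAMCL and MCL in plasma were measured, and parameters were derived by a noncompartmental model.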

[25] = Mean retention time (0 to t) in mouse at 100 mg/kg, iv; type: ADME, organism-based; set-up: dose 100 mg/kg, route intravenous; conditions: in vivo; outline: as §6
[26] = Total clearance in mouse at 100 mg/kg, iv; type: ADME, organism-based; set-up: dose 100 mg/kg, route intravenous; conditions: in vivo; outline: as §6
[27] = AUC (0 to infinity) in mouse at 150 mg/kg, po; type: ADME, organism-based; set-up: dose 150 mg/kg, route oral, time infinity; conditions: plasma; outline: as §4
[28] = Cytotoxicity against human CD34+ hematopioetic stem cells at 5 uM by immunostaining method; type: cell-based
Outline: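 Mononuclear cells were Ficoll-isolated from umbilical cord blood of a normal donor, cryopreserved, then rested in serum-free IMDM for 1 h. Cells were treated for 18 h in IMDM, stained with CD34-APC for 30 min, and labelled with Annexin-V–FITC/PI for 15 min at room temperature. Read by flow cytometry, normalized to vehicle, done in triplicate.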

[29] = Mean retention time (0 to t) in mouse at 150 mg/kg, po; type: ADME, organism-based; set-up: dose 150 mg/kg, route oral; conditions: in vivo; outline: as §4
[30] = Mean retention time (0 to infinity) in mouse at 100 mg/kg, iv; type: ADME, organism-based; set-up: dose 100 mg/kg, route intravenous; conditions: in vivo; outline: as §6
[31] = Induction of apoptosis in CD34+ leukemia stem/progenitor cells assessed as necrotic cells at 10 uM using annexin V/propidium iodide by flow cytometry; type: functional, Homo sapiens; outline: as §5
[32] = AUC (0 to infinity) in mouse at 100 mg/kg, iv; type: ADME, organism-based; set-up: time infinity, dose 100 mg/kg, route intravenous; conditions: plasma; outline: as §6
[33] = Cytotoxicity against human leukemia stem/progenitor cells assessed as viable CD34+ cells at 10 uM after 18 hrs by annexin-V labeling-based flow cytometry; type: functional, CD34+ cell
[34] = Volume of distribution in mouse at 100 mg/kg, iv; type: ADME, organism-based; set-up: dose 100 mg/kg, route intravenous; conditions: in vivo; outline: as §3
Homo sapiens = assay: Antitumor activity against human leukemia stem/progenitor cells xenografted in NOD/SCID mouse assessed as reduction of CD45+CD33+ cells in spleen compound pretreated for 18 hrs before grafting process measured after 8 weeks; type: functional, tissue-based
Outline: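 Fresh primary AML patient cells were exposed for 18 h to saline or compound. Equal numbers of surviving cells were then injected iv into NOD/SCID mice. After 8 weeks the mice were sacrificed, and the spleen CD33⁺CD45⁺ human cells were quantified by flow cytometry, with each animal analysed individually.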

[35] = Cmax in mouse at 100 mg/kg, iv; type: ADME, organism-based; set-up: dose 100 mg/kg, route intravenous; conditions: in vivo; outline: as §6
[36] = Cytotoxicity against human leukemia stem/progenitor cells assessed as viable CD34+ cells at 10 uM after 18 hrs by annexin-V labeling-based flow cytometry relative to control; type: functional, CD34+ cell
[37] = Half life in mouse at 100 mg/kg, iv; type: ADME, organism-based; set-up: dose 100 mg/kg, route intravenous; conditions: in vivo; outline: as §6

COc1cccc2c1C(=O)c1c(O)c3c(c(O)c1C2=O)C[C@@](O)(C(=O)CO)C[C@@H]3O[C@H]1C[C@H](N)[C@H](O)[C@H](C)O1 [DOXORUBICIN]
IC50 [1]: 6.7 µM | CFU [2]: 165 | viability at 0.5 µM [3]: 49.1% | IC50 (HL-60): 0.05 µM | CFU [4]: 170 | Survival [5]: 22 days | Activity [6]: 115% | viability at 0.1 µM [7]: 37.6% | Activity [8]: 49.1%

C=C1C(=O)O[C@H]2[C@H]1CCC(C)=C1CC[C@@](C)(O)[C@@H]12 [MICHELIOLIDE]
CFU [9]: 0 | IC50 [1]: 6.2 µM | viability at 10 µM [10]: 8.4% | Vd (Mus musculus): 265.27 L/kg | viability at 5 µM [11]: 11.7% | Tmax [12]: 0.36 h | IC50 (HL-60): 5.5 µM | MRT inf [13]: 8.28 h | half-life [14]: 7.92 h | Cmax [15]: 2610 ng/mL | fold change (FC) [16]: 5.3 | AUC(0-t) [17]: 6630 ng·h/mL | Activity [18]: 69.4% | CL/F [19]: 376 mL/min/kg | viability at 10 µM [20]: 1.42% | CFU [21]: 4.5 | Activity [22]: 24.2% | Activity [23]: 4.2% | AUC(0-t) [24]: 5490 ng·h/mL | MRT last [25]: 1.49 h | clearance [26]: 288 mL/min/kg | AUC(0-inf) [27]: 6720 ng·h/mL | Activity [28]: Non-toxic | MRT last [29]: 7.59 h | MRT inf [30]: 6.34 h | Activity [31]: 0.127% | AUC(0-inf) [32]: 5850 ng·h/mL | Activity [33]: 2.3% | Vd [34]: 533 L/kg | Activity (Homo sapiens): Active | Cmax [35]: 10700 ng/mL | fold change (FC) [36]: 3.2 | half-life [37]: 12.7 h
